Measurements as given in ChEMBL document CHEMBL1144264, “Structure-activity relationship studies on ortho-substituted cinnamic acids, a new class of selective EP(3) antagonists” (Bioorg Med Chem Lett, 2005).

Experiments:
HEK293 [1] = experiment: Inhibition of c-AMP production in HEK (EBNA) cells was determined by c-AMP assay; format: functional, HEK293-EBNA; details: Homo sapiens
Outline: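 Functional cAMP read-out in HEK (EBNA) cells expressing the receptor: antagonism scored as reversal of EP3-mediated inhibition of cAMP production; EP2 activity scored as stimulation of cAMP production.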

[2] = target: T1, Prostaglandin E2 receptor EP3 subtype (Homo sapiens, UniProt P43115); experiment: Binding affinity for human prostanoid EP3 receptor
T1 sequence (P43115 whole entry): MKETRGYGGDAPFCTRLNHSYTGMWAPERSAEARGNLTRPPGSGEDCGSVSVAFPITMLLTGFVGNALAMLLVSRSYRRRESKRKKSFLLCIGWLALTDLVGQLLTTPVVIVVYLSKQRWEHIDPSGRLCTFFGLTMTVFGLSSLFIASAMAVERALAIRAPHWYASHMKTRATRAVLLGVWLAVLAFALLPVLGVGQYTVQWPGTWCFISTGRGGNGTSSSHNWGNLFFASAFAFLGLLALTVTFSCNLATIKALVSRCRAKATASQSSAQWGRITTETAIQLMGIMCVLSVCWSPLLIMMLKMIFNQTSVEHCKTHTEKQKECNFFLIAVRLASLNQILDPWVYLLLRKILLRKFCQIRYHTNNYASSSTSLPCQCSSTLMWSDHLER

[3] = target: Prostaglandin E2 receptor EP2 subtype (Homo sapiens, UniProt P43116); experiment: Binding affinity for human prostanoid EP2 receptor
Chain of Prostaglandin E2 receptor EP2 subtype (P43116 whole entry): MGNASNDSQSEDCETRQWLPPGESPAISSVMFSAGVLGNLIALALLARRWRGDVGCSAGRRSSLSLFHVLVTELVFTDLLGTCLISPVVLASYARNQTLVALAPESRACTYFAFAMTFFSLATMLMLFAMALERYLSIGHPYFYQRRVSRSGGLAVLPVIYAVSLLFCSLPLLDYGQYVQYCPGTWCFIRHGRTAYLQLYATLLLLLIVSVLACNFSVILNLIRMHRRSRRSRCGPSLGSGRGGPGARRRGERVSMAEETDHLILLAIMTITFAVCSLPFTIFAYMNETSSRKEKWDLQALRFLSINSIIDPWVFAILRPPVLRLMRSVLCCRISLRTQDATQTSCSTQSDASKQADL

[4] = target: Prostaglandin E2 receptor EP4 subtype (Homo sapiens, UniProt P35408); experiment: Binding affinity for human prostanoid EP4 receptor
Chain of Prostaglandin E2 receptor EP4 subtype (P35408 whole entry): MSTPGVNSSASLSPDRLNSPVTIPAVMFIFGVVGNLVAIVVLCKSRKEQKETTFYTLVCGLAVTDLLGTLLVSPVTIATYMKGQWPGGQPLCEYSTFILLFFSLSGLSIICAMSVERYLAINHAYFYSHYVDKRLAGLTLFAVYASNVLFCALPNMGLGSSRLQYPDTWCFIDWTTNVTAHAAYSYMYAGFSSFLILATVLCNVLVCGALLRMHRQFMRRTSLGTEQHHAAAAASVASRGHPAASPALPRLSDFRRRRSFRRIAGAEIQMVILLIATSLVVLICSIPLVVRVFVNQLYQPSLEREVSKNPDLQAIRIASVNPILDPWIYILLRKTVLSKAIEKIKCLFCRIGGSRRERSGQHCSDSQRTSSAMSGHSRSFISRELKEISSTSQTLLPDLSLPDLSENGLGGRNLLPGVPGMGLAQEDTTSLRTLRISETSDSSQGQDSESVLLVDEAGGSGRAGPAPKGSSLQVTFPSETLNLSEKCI

[5] = target: T2, Prostaglandin E2 receptor EP1 subtype (Homo sapiens, UniProt P34995); experiment: Binding affinity for human prostanoid EP1 receptor
T2 sequence (P34995 whole entry): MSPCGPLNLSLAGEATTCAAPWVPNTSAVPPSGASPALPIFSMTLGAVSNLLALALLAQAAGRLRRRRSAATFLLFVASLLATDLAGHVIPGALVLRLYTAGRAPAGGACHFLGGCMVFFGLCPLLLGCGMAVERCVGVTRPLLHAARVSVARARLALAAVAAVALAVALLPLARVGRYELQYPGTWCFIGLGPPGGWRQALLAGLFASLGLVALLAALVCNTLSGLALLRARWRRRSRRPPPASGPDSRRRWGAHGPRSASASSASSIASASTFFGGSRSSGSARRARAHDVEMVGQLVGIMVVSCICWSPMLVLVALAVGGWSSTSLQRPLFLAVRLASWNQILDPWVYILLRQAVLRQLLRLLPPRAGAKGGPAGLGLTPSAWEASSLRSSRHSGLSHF

[6] = Clearance in rats after 10 mg/kg peroral and 5 mg/kg intravenous administration as sodium salts; format: ADME, organism-based; details: rat, in vivo
Outline: (§1)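 Male Sprague–Dawley rats, 300–400 g. Oral bioavailability, clearance (mL/min/kg), Cmax (µM, with time of peak) and half-life derived from plasma profiles.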

[7] = Maximum concentration in rats after 10 mg/kg peroral and 5 mg/kg intravenous administration as sodium salts; format: ADME, organism-based; details: rat, in vivo, po; outline: as §1
[8] = Bioavailability in rat (dose 10 mg/kg p.o. and 5 mg/kg i.v.) (dosed as sodium salt); format: ADME, organism-based; details: in vivo, po; outline: as §1
HEK293 [9] = experiment: Stimulation of c-AMP production in HEK (EBNA) cells was determined by c-AMP assay; details: Homo sapiens
[10] = Half life in rats after 10 mg/kg peroral and 5 mg/kg intravenous administration as sodium salts; format: ADME, organism-based; details: rat, in vivo; outline: as §1

| Ki [2] [µM] | Ki [3] [µM] | Ki [4] [µM] | Ki [5] [µM] | clearance [6] [mL/min/kg] | Cmax [7] [µM] | bioavailability [8] [%] | half-life [10] [h] | SMILES | Kb (HEK293 [1]) [µM] | Kb (HEK293 [9]) [µM] |
| --- | --- | --- | --- | --- | --- | --- | --- | --- | --- | --- |
| 0.025 | 0.68 | 1 | 24 | – | – | – | – | O=C(O)/C=C/c1ccccc1/C=C/Cc1ccccc1OCc1ccccc1.O=C(O)/C=C/c1ccccc1C/C=C\c1ccccc1OCc1ccccc1 | 0.05 | – |
| 0.05 | 0.018 | 0.45 | 14 | – | – | – | – | O=C(O)/C=C/c1ccccc1/C=C/Cc1cccc(OCc2ccccc2)c1.O=C(O)/C=C/c1ccccc1C/C=C\c1cccc(OCc2ccccc2)c1 | 0.062 | – |
| 2 | 0.63 | 3.1 | 21 | – | – | – | – | Cc1cccc(/C=C/Cc2cccc(/C=C/C(=O)O)c2)c1OCc1ccccc1.Cc1cccc(C/C=C/c2cccc(/C=C/C(=O)O)c2)c1OCc1ccccc1 | – | – |
| 2.7 | 7.1 | 5.7 | 16 | – | – | – | – | Cc1cccc(/C=C\Cc2ccccc2C(=O)O)c1OCc1ccccc1.Cc1cccc(C/C=C/c2ccccc2C(=O)O)c1OCc1ccccc1 | – | – |
| 3.4 | 2.9 | 4.3 | 21 | – | – | – | – | Cc1cccc(/C=C/Cc2ccccc2CC(=O)O)c1OCc1ccccc1.Cc1cccc(C/C=C/c2ccccc2CC(=O)O)c1OCc1ccccc1 | – | – |
| 0.26 | 8.7 | 0.83 | 2.8 | – | – | – | – | CC(=O)c1ccc(OCc2ccccc2)c(/C=C/Cc2ccccc2/C=C/C(=O)O)c1.CC(=O)c1ccc(OCc2ccccc2)c(C/C=C/c2ccccc2/C=C/C(=O)O)c1 | – | – |
| 0.013 | 2.5 | 0.74 | 7.1 | – | – | – | – | O=C(O)/C=C/c1ccccc1/C=C/Cc1cccc(CO)c1OCc1c(Cl)cccc1Cl.O=C(O)/C=C/c1ccccc1C/C=C/c1cccc(CO)c1OCc1c(Cl)cccc1Cl | – | – |
| 0.1 | 1.4 | 4.4 | > 100 | – | – | – | – | O=C(O)/C=C/c1ccccc1/C=C/Cc1ccccc1.O=C(O)/C=C/c1ccccc1C/C=C/c1ccccc1 | – | – |
| 0.068 | 2.5 | 6.2 | > 100 | – | – | – | – | COc1ccc(/C=C/Cc2ccccc2/C=C/C(=O)O)cc1.COc1ccc(C/C=C/c2ccccc2/C=C/C(=O)O)cc1 | – | – |
| 0.008 | 0.75 | 0.61 | > 20 | – | – | – | – | COc1cc(/C=C\Cc2ccccc2/C=C/C(=O)O)ccc1OCc1ccccc1.COc1cc(C/C=C/c2ccccc2/C=C/C(=O)O)ccc1OCc1ccccc1 | 0.006 | – |
| – | – | – | – | – | – | – | – | Cc1cccc(/C=C/Cc2ccccc2/C=C/C(=O)O)c1OCc1ccccc1 | 0.017 | – |
| 0.007 | 4.1 | 2.4 | 17 | – | – | – | – | Cc1cccc(/C=C/Cc2ccccc2/C=C/C(=O)O)c1OCc1ccc(F)cc1 | 0.004 | – |
| 0.065 | 0.94 | 0.44 | 23 | – | – | – | – | Cc1cccc(CCCc2ccccc2CCC(=O)O)c1OCc1ccccc1 | – | – |
| 0.01 | 7.3 | 1.6 | 68 | – | – | – | – | Cc1cccc(/C=C/Cc2ccccc2/C=C/C(=O)O)c1O | 0.028 | – |
| 0.01 | 2.1 | 0.93 | 3 | – | – | – | – | Cc1cccc(/C=C/C(O)c2ccccc2/C=C/C(=O)O)c1OCc1c(Cl)cccc1Cl (configuration not stated) | 0.03 | – |
| 1.4 | 0.008 | 2.8 | 45 | 16 | 1.7 | 17 | 2 | O=C(O)/C=C/c1ccccc1/C=C/c1ccccc1OCc1ccccc1 | – | 0.003 |
| 0.019 | 1.1 | 4.3 | > 9 | – | – | – | – | COc1cccc(CCCc2ccccc2/C=C/C(=O)O)c1OCc1ccccc1 | 0.029 | – |
| 0.003 | 5.4 | 0.62 | 6.7 | 5.8 | 25 | 74 | 2 | Cc1cccc(/C=C/Cc2ccccc2/C=C/C(=O)O)c1OCc1c(Cl)cccc1Cl | 0.006 | – |
| 0.009 | 3.9 | 1 | 13 | – | – | – | – | Cc1cccc(C(O)/C=C/c2ccccc2/C=C/C(=O)O)c1OCc1c(Cl)cccc1Cl (configuration not stated) | 0.03 | – |
| 0.013 | 0.38 | 2.9 | > 10 | – | – | – | – | Cc1cccc(CCCc2ccccc2/C=C/C(=O)O)c1OCc1ccccc1 | 0.038 | – |
| 0.013 | 0.55 | 1.2 | – | – | – | – | – | Cc1cccc(/C=C/Cc2ccccc2/C=C/C(=O)O)c1OCc1ccccc1.Cc1cccc(C/C=C/c2ccccc2/C=C/C(=O)O)c1OCc1ccccc1 (stereo in doubt; 2a) | – | – |
| 0.009 | 0.86 | 2 | 19 | 10 | 22 | 97 | 2 | Cc1cccc(/C=C/Cc2ccccc2/C=C/C(=O)O)c1OCc1ccccc1.Cc1cccc(C/C=C/c2ccccc2/C=C/C(=O)O)c1OCc1ccccc1 (stereo in doubt; 2a/3a) | 0.032 | – |

| SMILES | Ki [2] [µM] | Ki [3] [µM] | Ki [4] [µM] | Ki [5] [µM] | clearance [6] [mL/min/kg] | Cmax [7] [µM] | bioavailability [8] [%] | half-life [10] [h] | Kb (HEK293 [1]) [µM] | Kb (HEK293 [9]) [µM] |
| --- | --- | --- | --- | --- | --- | --- | --- | --- | --- | --- |
| Cc1cccc(/C=C/Cc2ccc(/C=C/C(=O)O)cc2)c1OCc1ccccc1.Cc1cccc(C/C=C\c2ccc(/C=C/C(=O)O)cc2)c1OCc1ccccc1 | 2.9 | 1.7 | 5.5 | > 30 | – | – | – | – | – | – |
